High-throughput results (PubChem BioAssay)
PG9 binder = binders of HIV-1 gp120 antibody PG9, primary screen, biochemical, TR-FRET. HIV-1 gp120 / PG9 antibody interaction. inhibition, % at 6.7 µM. actives 0.43% (n = 360,000). TR-FRET gp120-PG9 antibody binding; in the data active = inhibition above about 8.5%
NR2E3 ag-1 = NR2E3 agonists in two-hybrid cells, primary screen, cell-based, luminescence, CHO-S, Gal4-NCOR/VP16-NR2E3. Photoreceptor-specific nuclear receptor (Homo sapiens), Q9Y5X4. luciferase. inhibition of corepressor binding, % at 3.98 µM. actives 0.35% (n = 360,000);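 active = inhibition above the mean of all tested compounds plus 3 SD, cut at about 70% in these data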;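 also: 0% = DMSO with NR2E3 transfected cells and 100% = cells lacking NR2E3 construct; higher means lower luciferase signal from less NR2E3 corepressor binding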
NR1D1 modulator = modulators of Rev-erb alpha DNA binding, primary screen, biochemical, FITC-DNA, fluorescence polarization, uHTS. Nuclear receptor subfamily 1 group D member 1 (Homo sapiens), P20393. Rev-erbα–FITC-DNA binding, 90 min. activity, % at 10 µM. actives 0.79% (n = 370,000). AID 1259318, 2017;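 active = activity above about 14%, limit read from the data; passing the limit was not always enough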;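 also: 0% = DMSO wells with 35 nM protein and 100% = DMSO wells with 750 nM protein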
Target sequence (P20393 whole entry, looked up): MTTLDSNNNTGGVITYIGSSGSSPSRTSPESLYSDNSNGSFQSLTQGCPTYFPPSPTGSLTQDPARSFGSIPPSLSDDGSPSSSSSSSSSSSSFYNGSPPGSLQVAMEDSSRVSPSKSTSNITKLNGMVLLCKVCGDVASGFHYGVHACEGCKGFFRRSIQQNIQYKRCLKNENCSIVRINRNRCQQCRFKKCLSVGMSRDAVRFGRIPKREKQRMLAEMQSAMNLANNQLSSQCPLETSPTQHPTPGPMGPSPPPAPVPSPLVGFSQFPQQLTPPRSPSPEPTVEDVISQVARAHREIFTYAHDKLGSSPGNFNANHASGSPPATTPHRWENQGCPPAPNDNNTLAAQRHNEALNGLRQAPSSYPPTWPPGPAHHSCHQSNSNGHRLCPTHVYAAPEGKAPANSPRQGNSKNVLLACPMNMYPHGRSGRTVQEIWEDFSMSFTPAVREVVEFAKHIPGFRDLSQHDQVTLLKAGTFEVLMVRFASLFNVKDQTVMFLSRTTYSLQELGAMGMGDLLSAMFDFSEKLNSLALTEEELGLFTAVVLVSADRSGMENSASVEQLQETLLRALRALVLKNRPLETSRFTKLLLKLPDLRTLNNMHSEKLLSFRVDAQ
NR2E3 ag-2 = inhibitors of NR2E3-RetCOR corepressor binding, primary screen, NR2E3 agonist project, biochemical, TR-FRET, GST-NR2E3, biotin-RetCOR; inhibition of corepressor binding, % at 4.78 µM; 1536-well; Photoreceptor-specific nuclear receptor (Homo sapiens), Q9Y5X4; AID 2300, 2010; actives 0.12% (n = 320,000);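 active = percent inhibition above the cutoff of mean plus 3 SD of all tested compounds, set per screening campaign, cut at about 20% in these data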;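 also: 0% = DMSO wells and 100% = biotin wells as full block of FRET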
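Test system: GST-NR2E3 and biotin-RetCOR proteins | Quantity: 1.35 nM GST-tagged NR2E3 final | Medium: Tris pH 7.5 | Also added: 7 nM biotin-RetCOR | Dosing: Compound at 4.8 µM, single dose | Timing: 5 h at 4 °C | Detection: Time-resolved FRET | Read-out basis: Percent inhibition | Benchmarks: Biotin wells as high control, 0.6% DMSO wells as low control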
GalR3 antag = GalR3 antagonists in HEK293 cells, primary screen, cell-based, fluorescence readout; Galanin receptor type 3 (Homo sapiens), O60755; HEK293 GalR3-CNG cAMP membrane potential fluorescence; galR3 body fused to GalR1 C-terminus; inhibition, % at 3 µM; actives 0.44% (n = 360,000); AID 651719, 2012;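 active = inhibition above the screen-wide average plus 3 SD, cut at about 13% in these data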;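 also: forskolin and galanin both at EC90 stimulate the cells; cAMP rise reported by CNG channel membrane potential dye signal; 0% = forskolin plus galanin with DMSO and 100% = forskolin alone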
GalR3 conf = GalR3 antagonist hit confirmation, cell-based, fluorescence, triplicate | shares compounds with GalR3 antag | HEK293 GalR3 CNG cAMP biosensor, membrane potential fluorescence; galR3 fused to GalR1 carboxy tail; challenged with forskolin and galanin at EC90 | inhibition, % at 3 µM | actives 59% (n = 1,600) | AID 652245, 2013;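 active = inhibition above the primary screen's cutoff, the mean inhibition of all screened compounds plus 3 SD, cut at about 13% in these data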;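 also: 0% = forskolin plus galanin and 100% = forskolin alone with DMSO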
HEK-CNG parental = nonspecific cAMP agonists in parental HEK-CNG cells, counter-screen for GalR3 antagonist project, cell-based, fluorescence, high throughput. AID 652268, 2013. activation, % at 3 µM. HEK293-CNG parental cells, cAMP membrane potential fluorescence; normalised: DMSO wells 0%, forskolin wells 100%. actives 10% (n = 1,600). shares compounds with GalR3 antag; in the data active = activation above about 1.3%
Active calls of the source: *; x = not tested or not shown. Shown are actives, neighbours in structure and some others; about 1.8% of the full set was active somewhere.

SMILES	PG9 binder	NR2E3 ag-1	NR1D1 modulator	NR2E3 ag-2	GalR3 antag	GalR3 conf	HEK-CNG parental
O=C(CNC(=O)c1ccccc1)NCCCSc1ccccc1	0	-15	1	x	-1	x	x
NS(=O)(=O)c1ccc(Oc2ccc(S(N)(=O)=O)cc2)cc1	2	-6	-4	2	-4	x	x
CCCCCC(=O)NNC(=S)NC(C)=O	2	0	-1	-1	13*	2	0
CSc1ncccc1C(=O)NCC(c1cccs1)N1CCOCC1 (stereo unspecified)	0	5	0	-3	16*	-1	0
COc1ccc(/C=C2\SC(=O)N(CCNC(=O)C3=COCCO3)C2=O)cc1	-2	-77	-8	-1	31*	21*	0
CC(C)(N[C@@H](Cc1ccccc1)C(=O)NCCCc1ccccc1)C(=O)NCc1ccccc1	x	x	0	x	x	x	x
CCCCCN1CCCCC(NC(=O)c2ccccc2C)C1=O (stereo unspecified)	x	x	1	x	x	x	x
COc1ccc(C)cc1NC(=O)c1sc2nc(C)nc(N3CCOCC3)c2c1C	-1	-30	7	0	-1	x	x
CCOC(=O)[C@@]12CCCC=C1N(CCc1ccc(Cl)cc1)C(=O)[C@H]2CC(=O)NCCc1ccccc1OC	x	x	3	x	x	x	x
O=C(Nc1cccc(C(=O)NC2CC2)c1)c1ccc(Cl)c(S(=O)(=O)N2CCOCC2)c1	0	5	0	1	3	x	x
COc1cccc(C2=NN(C(=O)c3cccs3)C(O)(C(F)(F)F)C2)c1 (stereo unspecified)	0	-9	2	1	13*	3	1
Cc1cc(O)c(C(=O)/C=C/c2cccc([N+](=O)[O-])c2)c(=O)o1	-1	-26	-4	0	-1	x	x
COc1cccc(CNC(=O)C2CCN(c3nc(OC)nc(OC)n3)CC2)c1	x	x	-4	x	x	x	x
Cc1nc(-c2ccc(C(=O)Nc3cccc(Br)c3)cc2)cs1	-3	-183	5	1	98*	102*	0
COc1ccc(/C=C2\SC(=S)N(CCC(=O)Nc3cccc(O)c3)C2=O)cc1OC	1	-22	0	-2	-3	x	x
O=C(O)c1ccccc1NS(=O)(=O)c1cccc(-n2sc3ccccc3c2=O)c1	2	-46	-4	4	33*	23*	0
C=C(C)[C@@H]1CC=C(CN2CCC(N3CCC(C(=O)N4CCCC4)CC3)CC2)CC1	0	3	8	4	20*	3	4.4*
CC(O)CNc1ncnc2nc[nH]c12 (stereo unspecified)	2	-18	-3	1	-5	x	x
COc1ccc(-n2c(COc3ccc(Cl)cc3)nnc2SCc2nc3ccccc3[nH]2)cc1	x	x	1	x	x	x	x
COc1cc(C(=O)N/N=C/C2CC=CCC2)cc(OC)c1OC (stereo unspecified)	-3	26	2	-1	13*	1	0
COc1ccc(CNC(=O)c2cnn3c(C(F)F)cc(C)nc23)cc1OC	1	32	-3	5	15*	20*	0
COc1ccc(NC(=O)CSc2nc(C)c3c(c2C#N)CCCC3)cc1	0	-18	0	-1	-4	x	x
Cc1cc(CSc2ccccc2)ccc1NC(=O)c1ccc(CN2CCOCC2)cc1	1	9	1	0	106*	122*	-1
COC(=O)c1ccc(COc2ccccc2/C=N/NC(=O)c2cccnc2)cc1	-3	-20	2	2	13*	5	1
Cc1nnc(NC(=O)C2CC(=O)N(c3ccc4c(c3)OCCO4)C2)s1 (stereo unspecified)	-3	10	7	6	-1	x	x
SMILES	PG9 binder	NR2E3 ag-1	NR1D1 modulator	NR2E3 ag-2	GalR3 antag	GalR3 conf	HEK-CNG parental
CCC(Sc1nc2n[nH]c(C)c2c(=N)n1-c1cccc(Cl)c1C)C(=O)N(CC)CC (stereo unspecified)	0	-5	-4	6	17*	71*	1
COc1ccc(C(=O)c2ccc3oc(-c4ccc(OC)cc4)c(-c4ccc(O)cc4)c3c2)cc1	0	-23	-2	x	13*	5	-1
Cc1cc(OCC(=O)Nc2ccncc2)cc(C)c1Cl	-2	0	0	-3	16*	37*	0
CCCC(C)C(=O)NC1CCCCN(Cc2ccccc2C)C1=O (stereo unspecified)	x	x	2	x	x	x	x
CCCCn1c(-c2nonc2NC(=O)c2ccccc2Cl)nc2ccccc21	0	-8	3	x	19*	0	0
CNc1ncnc2c1ncn2[C@@H]1O[C@H](CO)[C@@H](O)[C@H]1O	0	27	-9	2	77*	17*	0
C=CCN1[C@H](Cc2ccccc2)COc2cc(F)ccc2S1(=O)=O	x	x	4	x	x	x	x
CC1=CC(C)(C)n2c(O)c(N=NC(N)=S)c3c(C)c(C)cc1c32	-4	-43	4	0	-4	x	x
O=C(Cn1nc(C(=O)O)c2ccccc2c1=O)Nc1cccc(S(=O)(=O)N2CCCCC2)c1	1	-19	-3	x	13*	58*	-1
CCOc1ccc(-c2nc(CSCC(=O)NC3CCN(Cc4ccccc4)CC3)c(C)o2)cc1	-2	12	-6	x	-6	x	x
Cc1oc(-c2ccc(Cl)cc2)nc1CSCC(=O)NC1CCN(Cc2ccccc2)CC1	-2	19	2	-1	96*	106*	1
Cc1nc(NCC2CC2)c2nnn(Cc3ccccc3)c2n1	-1	-19	5	0	18*	-2	0
CCC(=O)c1ccc(OCC(=O)Nc2cccc(S(=O)(=O)N3CCCCCC3)c2)cc1	-3	-5	-5	x	98*	97*	-1
CCCCN1CN2Cc3ccc(C)cc3C2CS1(=O)=O (stereo unspecified)	x	x	8	x	x	x	x
O=C(CCc1ccccc1)N[C@H]1/C(=N/O)CCC[C@]12C(=O)N(Cc1ccccc1)c1ccccc12	x	x	0	x	x	x	x
